≈ marks a conversion by molar mass, not a printed value.
How the values were obtained:
Peptide deformylase = target: T1, Peptide deformylase (Staphylococcus aureus subsp. aureus Mu50, UniProt P68825); test: Inhibition of Staphylococcus aureus peptide deformylase
T1 sequence (P68825 whole entry): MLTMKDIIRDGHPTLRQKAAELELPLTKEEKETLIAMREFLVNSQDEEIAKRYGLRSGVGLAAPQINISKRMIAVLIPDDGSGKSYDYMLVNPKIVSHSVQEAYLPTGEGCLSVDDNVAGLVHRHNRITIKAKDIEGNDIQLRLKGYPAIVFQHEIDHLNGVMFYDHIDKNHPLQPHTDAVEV

Bacillus subtilis = test: Antibacterial activity against Bacillus subtilis KCTC 1021 after 18 hrs by microdilution method; assay type: functional
Method in brief: (§1)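 Broth microdilution assay. The minimum restrictive concentration (MRC) was taken as the lowest concentration that reduced growth by at least 50%.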

Escherichia coli = test: Antibacterial activity against Escherichia coli KCTC 1924 after 18 hrs by microdilution method; assay type: functional; details: KCTC 1924, 18 h; method in brief: as §1
Staphylococcus aureus = test: Antibacterial activity against Staphylococcus aureus RN4220 after 18 hrs by microdilution method; assay type: functional; method in brief: as §1

Row | IC50 (Peptide deformylase) | MIC (Escherichia coli) | SMILES | MRC (Bacillus subtilis) | MRC (Staphylococcus aureus)
1 | 53.5 µM | 100 µg/mL (≈ 177 µM) | C[C@@H]1CCC/C=C/CCC(=O)C[C@@H](O)C/C=C\C=C\[C@@H](O[C@H]2O[C@@H](CO)[C@H](O)[C@@H](O)[C@@H]2O)C/C=C/C=C\C(=O)O1 [MACROLACTIN O] | 100 µg/mL | 100 µg/mL
2 | 12.1 µM | 100 µg/mL (≈ 177 µM) | C[C@@H]1CCC/C=C\C=C\[C@H](O)C[C@@H](O)C/C=C\C=C\[C@@H](O[C@H]2O[C@@H](CO)[C@H](O)[C@@H](O)[C@@H]2O)C/C=C/C=C\C(=O)O1 [MACROLACTIN Q] | 100 µg/mL | 100 µg/mL
3 | 61.5 µM | 100 µg/mL (≈ 177 µM) | C[C@@H]1CCC/C=C/C=C/[C@H](O)C[C@@H](O)C/C=C/C=C/[C@@H](O[C@H]2O[C@@H](CO)[C@H](O)[C@@H](O)[C@@H]2O)C/C=C/C=C\C(=O)O1 [MACROLACTIN R] | 100 µg/mL | 100 µg/mL
4 | 57.7 µM | 100 µg/mL (≈ 173 µM) | CC[C@@H]1CCC/C=C/C=C/[C@H](O)C[C@@H](O)C/C=C\C=C\[C@@H](O[C@H]2O[C@@H](CO)[C@H](O)[C@@H](O)[C@@H]2O)C/C=C/C=C\C(=O)O1 [MACROLACTINN P] | 100 µg/mL | 100 µg/mL

— ChEMBL document CHEMBL1141303, “Macrolactins O-R, glycosylated 24-membered lactones from Bacillus sp. AH159-1” (J Nat Prod, 2007)
